ChEMBL document CHEMBL4011645, “New Inhibitor Targeting Signal Transducer and Activator of Transcription 5 (STAT5) Signaling in Myeloid Leukemias” (J Med Chem, 2017)
Calls of active or inactive are those of the source. No cut-off for these calls is given here.

Tests used:
KU812 cell line [1] = assay: Antiproliferative activity against human KU812 cells at 10 uM after 48 hrs by trypan blue assay; format: functional, cell-based
Summary of the method: (§1)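 Screen at a single 10 μM, DMSO as vehicle control, growth followed at 24, 48 and 72 h. Readouts: MTT (0.2×10^5 cells/well in X-Vivo, 4 h MTT, SDS/HCl lysis, OD 570 nm) and trypan blue exclusion counts of living cells. n = 3 in triplicates, mean ± SEM.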

KU812 cell line [2] = assay: Antiproliferative activity against human KU812 cells at 10 uM after 48 hrs by MTT assay; format: functional, cell-based; summary of the method: as §1
K562 [3] = assay: Antiproliferative activity against human K562 cells at 10 uM after 48 hrs by trypan blue assay; format: functional, cell-based; summary of the method: as §1
K562 [4] = assay: Antiproliferative activity against human K562 cells at 10 uM after 48 hrs by MTT assay; format: functional, cell-based; summary of the method: as §1
K562 [5] = assay: Antiproliferative activity against human K562 cells at 10 uM after 72 hrs by trypan blue assay; format: functional, cell-based; summary of the method: as §1
KU812 cell line [6] = assay: Antiproliferative activity against human KU812 cells after 48 hrs by MTT assay; format: functional, cell-based; settings: KU812, 48 h
Summary of the method: (§2)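 K562 or KU812 cells (RPMI/10% FBS, 37 °C, 5% CO2) exposed to 100 nM–50 μM for 48 h. 0.2×10^5 cells per well in phenol-red-free X-Vivo, MTT 4 h, lysis overnight in 10% SDS/0.003% HCl, absorbance at 570 nm. EC50 fitted; n = 3 in triplicates, mean ± SEM.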

KU812 cell line [7] = assay: Induction of apoptosis in human KU812 cells at 10 uM after 48 hrs by FITC-Annexin V and 7-amino-actinomycin D staining-based flow cytometry method; format: functional, cell-based
Summary of the method: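 After 48 h culture with 10 μM or DMSO, 10^6 cells stained with FITC-Annexin V and 7-AAD for 15 min at 4 °C. Percentage of apoptotic cells measured by flow cytometry; n = 3 in triplicates, mean ± SEM.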

KU812 cell line [8] = assay: Antiproliferative activity against human KU812 cells at 10 uM after 72 hrs by trypan blue assay; format: functional, cell-based; summary of the method: as §1
K562 [9] = assay: Antiproliferative activity against human K562 cells after 48 hrs by MTT assay; format: functional, cell-based; settings: K562, 48 h; summary of the method: as §2
K562 [10] = assay: Antiproliferative activity against human K562 cells at 10 uM after 72 hrs by MTT assay; format: functional, cell-based; summary of the method: as §1
KU812 cell line [11] = assay: Antiproliferative activity against human KU812 cells at 10 uM after 24 hrs by MTT assay; format: functional, cell-based; summary of the method: as §1
KU812 cell line [12] = assay: Antiproliferative activity against human KU812 cells at 10 uM after 24 hrs by trypan blue assay; format: functional, cell-based; summary of the method: as §1
K562 [13] = assay: Antiproliferative activity against human K562 cells at 10 uM after 24 hrs by MTT assay; format: functional, cell-based; summary of the method: as §1
K562 [14] = assay: Antiproliferative activity against human K562 cells at 10 uM after 24 hrs by trypan blue assay; format: functional, cell-based; summary of the method: as §1
KU812 cell line [15] = assay: Antiproliferative activity against human KU812 cells at 10 uM up to 72 hrs by MTT assay; format: functional, cell-based; summary of the method: as §1
[16] = molecular target: T1, Signal transducer and activator of transcription 5A (Homo sapiens) (UniProt P42229); assay: Inhibition of STAT5 phosphorylation in human KU812 cells at 10 uM after 72 hrs by Western blot method; format: cell-based
T1 sequence (whole entry): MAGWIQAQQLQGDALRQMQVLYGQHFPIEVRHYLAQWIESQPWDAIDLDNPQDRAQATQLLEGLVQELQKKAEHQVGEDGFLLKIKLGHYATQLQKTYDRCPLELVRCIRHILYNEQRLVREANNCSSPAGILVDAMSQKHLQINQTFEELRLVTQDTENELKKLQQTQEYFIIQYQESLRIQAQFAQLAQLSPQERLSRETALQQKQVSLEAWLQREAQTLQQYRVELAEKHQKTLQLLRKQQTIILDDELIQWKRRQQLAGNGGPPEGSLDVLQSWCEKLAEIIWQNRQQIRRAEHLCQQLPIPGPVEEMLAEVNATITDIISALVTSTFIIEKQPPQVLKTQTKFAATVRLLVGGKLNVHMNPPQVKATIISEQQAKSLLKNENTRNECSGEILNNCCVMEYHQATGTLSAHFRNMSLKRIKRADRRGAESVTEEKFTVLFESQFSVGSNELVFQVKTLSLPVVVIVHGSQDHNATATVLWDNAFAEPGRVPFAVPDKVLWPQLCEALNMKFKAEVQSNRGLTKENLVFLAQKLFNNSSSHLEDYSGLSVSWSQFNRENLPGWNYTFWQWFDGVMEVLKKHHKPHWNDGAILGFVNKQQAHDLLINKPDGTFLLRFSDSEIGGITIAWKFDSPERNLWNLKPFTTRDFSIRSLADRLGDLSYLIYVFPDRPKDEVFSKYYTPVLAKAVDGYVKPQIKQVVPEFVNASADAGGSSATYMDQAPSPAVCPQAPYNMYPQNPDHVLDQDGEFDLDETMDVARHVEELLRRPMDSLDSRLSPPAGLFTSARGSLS
Summary of the method: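 Western blot of KU812 cells 72 h after exposure to 10 µM. Lysates in 2x Laemmli buffer were run on SDS-PAGE and transferred to nitrocellulose. Blots were probed with P-Y694/699-STAT5 and STAT5 antibodies and detected by ECL.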

SMILES	Activity (K562 [5])	EC50 (KU812 cell line [6]) [µM]	Activity (KU812 cell line [8])	EC50 (K562 [9]) [µM]	Activity (K562 [10])	Activity (KU812 cell line [15])	further results
CC1(C)CCN(CCOc2ccc3c(ccn3CC(=O)O)c2)c2ccccc21							Activity (KU812 cell line [1]): inactive; Activity (KU812 cell line [2]): inactive; Activity (K562 [3]): inactive; Activity (K562 [4]): inactive
CC1(C)CCN(CCOc2ccc3[nH]ccc3c2)c2ccc(-c3ccncc3)cc21	Active	9.38	Active	22.7			Activity (KU812 cell line [7]): Active
CC1(C)CCN(CCOc2ccc3[nH]ccc3c2)c2ccc(C(=O)C3CCCCC3)cc21	inactive				inactive		Activity (KU812 cell line [1]): inactive; Activity (KU812 cell line [2]): inactive; Activity (K562 [3]): Active; Activity (K562 [4]): Active; Activity (KU812 cell line [11]): Active; Activity (KU812 cell line [12]): Active
CC1(C)CCN(CCOc2ccc3[nH]ccc3c2)c2ccc(Br)cc21		7.59		15.6			
CC1(C)CCN(CCOc2ccc3[nH]ccc3c2)c2ccccc21		14.6		78.1			Activity (K562 [13]): Active; Activity (KU812 cell line [11]): Active; Activity (K562 [14]): Active; Activity (KU812 cell line [12]): Active
CC1(C)CCN(CCOc2ccc3[nH]ccc3c2)c2ccc(-c3cccc([N+](=O)[O-])c3)cc21	inactive		inactive		inactive	inactive	
Cn1ccc2cc(OCCN3CCC(C)(C)c4ccccc43)ccc21	inactive		inactive		inactive	inactive	
CC1(C)CCN(CCOc2ccc3[nH]ccc3c2)c2ccc(-c3ccccn3)cc21	inactive		inactive		inactive	inactive	
CCOC(=O)Cn1ccc2cc(OCCN3CCC(C)(C)c4ccccc43)ccc21	inactive		inactive		inactive	inactive	
CC1(C)CCN(CCOc2ccc3[nH]ccc3c2)c2ccc(-c3ccc(Cl)nc3)cc21		5.41	Active	13			Activity (KU812 cell line [7]): Active
CC1(C)CCN(CCOc2ccc3c(ccn3CC(=O)O)c2)c2ccc(C(=O)C3CCCCC3)cc21		197					inhibition [16]: Active
